According to ChEMBL document CHEMBL1126153, “Synthesis and biological activity of certain alkyl 5-(alkoxycarbonyl)-1H-benzimidazole-2-carbamates and related derivatives: a new class of potential antineoplastic and antifilarial agents” (J Med Chem, 1992):

Tests used:
L1210 [1] = test: In vitro test against L1210 murine leukemia cell growth rate at 10 uM concentration; format: functional, Mus musculus
How it was run: (§1)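 L1210 cells were grown in static suspension culture in Fischer's medium with test compound, and counted twice daily over 3 days. Growth rate is the control population doubling time (average 12 h) divided by the treated doubling time, as a % of control. The IC50 is the concentration that reduces the growth rate to 50% of control.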

Brugia pahangi [2] = test: Antifilarial activity measured against the adult worms of Brugia pahangi in jirds by subcutaneous administration; format: functional; design: concentration or dose not given beside the values
How it was run: (§2)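 Jirds carrying implanted adult worms (three to five per group) were dosed once daily for 5 consecutive days, or on day 1 only where noted. Dosing was subcutaneous or oral, with drug as a solution or suspension in aqueous 1% (hydroxyethyl)cellulose plus 0.1% Tween 80. Survivors were necropsied 55 to 70 days after the first dose and searched for adult worms. Counts are given as % of control.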

L1210 [3] = test: In vitro for its inhibitory activity against L1210 murine leukemia cell growth; format: functional, cell-based; details: Mus musculus; how it was run: as §1
Brugia pahangi [4] = test: Antifilarial activity measured against the adult worms of Brugia pahangi in jirds by subcutaneous administration; design: concentration or dose not given beside the values
L1210 [5] = test: Compound was tested in vitro against L1210 murine leukemia cell growth rate at a concentration of 100 uM; format: functional, Mus musculus; how it was run: as §1
L1210 [6] = test: Compound was tested in vitro for its inhibitory activity against L1210 murine leukemia cell growth at a concentration of 100 uM; format: functional, cell-based; details: Mus musculus; how it was run: as §1
Acanthocheilonema viteae [7] = test: Antifilarial activity was measured against the adult worms of Acanthocheilonema viteae in jirds by subcutaneous administration at a concentration of 50 mg/kg/day; format: functional; how it was run: as §2
Acanthocheilonema viteae [8] = test: Antifilarial activity was measured against the adult worms of Acanthocheilonema viteae in jirds by oral administration at a concentration of 100 mg/kg/day; format: functional; how it was run: as §2
Brugia pahangi [9] = test: Antifilarial activity was measured against the adult worms of Brugia pahangi in jirds by subcutaneous administration at a concentration of 100 mg/kg/day
Homo sapiens [10] = organism: Homo sapiens; test: Compound was tested in vitro against human epidermoid carcinoma cell (H. Ep. 2) growth rate at a concentration of 10 uM; format: functional
Homo sapiens [11] = organism: Homo sapiens; test: Compound was tested in vitro for its inhibitory activity against human epidermoid carcinoma cell (H. Ep. 2) growth at a concentration of 10 uM; format: functional; details: HEp-2
Acanthocheilonema viteae [12] = test: Antifilarial activity was measured against the adult worms of Acanthocheilonema viteae in jirds by subcutaneous administration at a dose of 15.6 mg/kg/5 days; format: functional; details: in the assay text read “1.56 mg/kg/5 days” for “15.6 mg/kg/5 days”; how it was run: as §2
Brugia pahangi [13] = test: Antifilarial activity was measured against the adult worms of Brugia pahangi in jirds by oral administration at a dose of 100 mg/kg/day; format: functional; how it was run: as §2
Brugia pahangi [14] = test: Antifilarial activity was measured against the adult worms of Brugia pahangi in jirds by subcutaneous administration at a dose of 1.6 mg/kg/day; format: functional; how it was run: as §2
Brugia pahangi [15] = test: Antifilarial activity was measured against the adult worms of Brugia pahangi in jirds by subcutaneous administration at a dose of 12.5 mg/kg/day; format: functional; how it was run: as §2
Brugia pahangi [16] = test: Antifilarial activity was measured against the adult worms of Brugia pahangi in jirds by subcutaneous administration at a dose of 6.5 mg/kg/day; format: functional; how it was run: as §2
Brugia pahangi [17] = test: Antifilarial activity was measured against the adult worms of Brugia pahangi in jirds by subcutaneous administration at a dose of 25 mg/Kg/day; format: functional; how it was run: as §2
Brugia pahangi [18] = test: Antifilarial activity was measured against the adult worms of Brugia pahangi in jirds by subcutaneous administration at a dose of 6.2 mg/Kg/day; format: functional; how it was run: as §2
Brugia pahangi [19] = test: Antifilarial activity was measured against the adult worms of Brugia pahangi in jirds by subcutaneous administration at a concentration of 25 mg/Kg/day
Brugia pahangi [20] = test: Antifilarial activity was measured against the adult worms of Brugia pahangi in jirds by subcutaneous administration at a concentration of 12.5 mg/Kg/day
Brugia pahangi [21] = test: Antifilarial activity was measured against the adult worms of Brugia pahangi in jirds by subcutaneous administration at a dose of 100 mg/Kg/day; format: functional; how it was run: as §2

SMILES | IC50 (L1210 [3]) [µM] | Control (L1210 [1]) [%] | Control (Brugia pahangi [2]) [%] | other results
COC(=O)Nc1nc2cc(NC(=O)c3cccc(F)c3)ccc2[nH]1 |  | 100 |  | 
COC(=O)Nc1nc2cc(C(=O)OCC3CC3)ccc2[nH]1 | 6.9 | 45 | 69 | 
COC(=O)Nc1nc2cc(C(=O)OCCC(C)C)ccc2[nH]1 | 10 | 60 | 69 | 
COC(=O)Nc1nc2cc(C(=O)Nc3ccc(C(F)(F)F)cc3)ccc2[nH]1 |  | 100 |  | Control (Brugia pahangi [4]): 77%
COC(=O)Nc1nc2cc(NC(=O)c3ccccc3F)ccc2[nH]1 |  |  |  | Control (L1210 [5]): 0%; IC50 (L1210 [6]): 14 µM; Control (Brugia pahangi [4]): 116%
CC(C)OC(=O)Nc1nc2cc(C(=O)OC(C)C)ccc2[nH]1 | 0.73 | 0 | 87 | Control (Homo sapiens [10]): 0%; IC50 (Homo sapiens [11]): 0.39 µM
COC(=O)Nc1nc2cc(NC(=O)c3ccc(F)cc3)ccc2[nH]1 |  |  |  | Control (Brugia pahangi [4]): 133%
COC(=O)Nc1nc2cc(C(=O)O)ccc2[nH]1 |  | 100 |  | Control (Brugia pahangi [21]): 0%
COC(=O)Nc1nc2cc(C(=O)OCC(C)(C)C)ccc2[nH]1 |  |  | 82 | 
CCCOC(=O)Nc1nc2cc(C(=O)OCCC)ccc2[nH]1 | 8.2 | 36 | 85 | 
COC(=O)Nc1nc2cc(C(=O)c3cccs3)ccc2[nH]1 [NOCODAZOLE] | 0.038 | 0 |  | Control (Homo sapiens [10]): 0%; IC50 (Homo sapiens [11]): 0.033 µM

Second part, led by results:

IC50 (L1210 [3]) [µM] | SMILES | Control (L1210 [1]) [%] | Control (Brugia pahangi [2]) [%] | other results
10 | C#CCOC(=O)c1ccc2[nH]c(NC(=O)OC)nc2c1 | 58 | 79 | 
8.6 | COC(=O)Nc1nc2cc(C(=O)NCC(C)(C)C)ccc2[nH]1 | 48 |  | Control (Acanthocheilonema viteae [7]): 0%; Control (Acanthocheilonema viteae [8]): 54%; Control (Brugia pahangi [4]): 50%; Control (Brugia pahangi [9]): 0%
2 | COC(=O)Nc1nc2cc(C(=O)NC(C)C)ccc2[nH]1 | 0 | 0 | Control (Acanthocheilonema viteae [12]): 57%; Control (Brugia pahangi [13]): 110%; Control (Brugia pahangi [14]): 94%; Control (Brugia pahangi [15]): 0%; Control (Brugia pahangi [16]): 4%; Control (Homo sapiens [10]): 0%; IC50 (Homo sapiens [11]): 1.6 µM
5 | COC(=O)Nc1nc2cc(C(=O)OC)ccc2[nH]1 | 50 |  | Control (Brugia pahangi [17]): 53%; Control (Brugia pahangi [18]): 79%; Control (Homo sapiens [10]): 0%; IC50 (Homo sapiens [11]): 1.1 µM; Control (Brugia pahangi [19]): 4%; Control (Brugia pahangi [20]): 12%
> 10 | C=CCOC(=O)c1ccc2[nH]c(NC(=O)OC)nc2c1 | 75 | 87 | 
2.8 | CCOC(=O)c1ccc2[nH]c(NC(=O)OC)nc2c1 | 0 | 0 | Control (Brugia pahangi [14]): 100%; Control (Brugia pahangi [15]): 6%; Control (Homo sapiens [10]): 0%; IC50 (Homo sapiens [11]): 0.24 µM
